Rows were chosen to be rich in hits. Some 1.4% of all compounds tested hit in one or more screens of this group.
CSN inh: blocks human CSN-mediated cullin deneddylation; inhibition, % at 12.5 µM; AID 651999; Q92905; Purified CSN, SCF-Nedd8-OG deneddylation, fluorescence polarization; 360,000 tested, 0.38% active;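 active = pattern-corrected inhibition above about 35%, with an unprinted fluorescence ratio check between 0.5 and 1.5, limit read from the data, passing the limit was not always enough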
Target sequence (Q92905 whole entry, looked up, one chain of several): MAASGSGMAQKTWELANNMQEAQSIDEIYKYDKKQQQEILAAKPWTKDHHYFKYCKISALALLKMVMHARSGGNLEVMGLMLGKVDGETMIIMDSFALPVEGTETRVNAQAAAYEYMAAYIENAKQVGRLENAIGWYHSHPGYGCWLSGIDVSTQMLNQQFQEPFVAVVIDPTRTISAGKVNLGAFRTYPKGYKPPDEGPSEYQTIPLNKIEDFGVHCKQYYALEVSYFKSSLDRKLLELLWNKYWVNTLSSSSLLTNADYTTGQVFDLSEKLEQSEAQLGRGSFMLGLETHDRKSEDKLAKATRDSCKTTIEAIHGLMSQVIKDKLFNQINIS
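Test system: Human Csn5 produced in HEK293T cells | Compound: 12.5 µM single point | Times: 90 min, room temperature | Signal: Fluorescence polarization readout | Read-out basis: % inhibition of substrate cleavage by Csn5 | Controls: no-enzyme wells high, enzyme-with-substrate wells low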
IDE cell inh: inhibits human insulin-degrading enzyme in HEK cells. P14735. FAbetaB cleavage, fluorescence polarization. inhibition, % at 5.59 µM. 320,000 tested, 0.41% active. AID 434962;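 active = percent inhibition above the average of all tested compounds plus 3 SD, set per screening campaign, cut at about 16% in these data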;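 also: IDE supplied by intact live HEK cells; FP after avidin binding of uncleaved biotin substrate so inhibition keeps polarization high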
TPT1 inhibitor: blocks Candida albicans tRNA 2'-phosphotransferase | recombinant caTPT1, FP RNA substrate dephosphorylation | inhibition, % at 5 µM | 300,000 tested, 0.81% active;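 active = inhibition above the mean of all tested compounds plus 3 SD, set per screening campaign, cut at about 24% in these data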
IDE act: boosts human insulin-degrading enzyme activity in HEK cells; FAbeta-B cleavage, fluorescence polarization; 0% vehicle, 100% cell-free pure enzyme wells; 340,000 tested, 0.073% active; P14735; AID 493087; activation, % at 5.96 µM;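 active = activation above the mean of all tested compounds plus 3 SD, set per screening campaign, cut at about 17% in these data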
HNF4A DNA FP: change in binding of human HNF4 alpha to DNA; HNF4a-FITC DNA binding, fluorescence polarization, 1 h; activity change, % at 10 µM; AID 1224865; 360,000 tested, 0.3% active; in the data active = activity change above about 30%, passing the limit was not always enough
A number is an active result.

CCOC(=O)c1sc(=NC(=O)c2ccccc2)n(C)c1C was read as CSN inh inactive, IDE cell inh inactive, TPT1 inhibitor inactive, IDE act inactive and HNF4A DNA FP inactive.
Screening COc1ccc2[nH]cc(CCNS(=O)(=O)c3ccccc3)c2c1 returned CSN inh 60, IDE cell inh inactive, TPT1 inhibitor inactive, IDE act inactive and HNF4A DNA FP inactive.
For O=C(CCN1C(=O)/C(=C\c2cccs2)SC1=S)Nc1nccs1 the results were CSN inh inactive, IDE cell inh inactive, TPT1 inhibitor inactive, IDE act inactive and HNF4A DNA FP 38.
For Cc1ccc(S(=O)(=O)Nc2ccc(O)c3ccccc23)c(C)c1 the results were CSN inh inactive, IDE act inactive and HNF4A DNA FP inactive.
`CCC(=O)N[C@@H]1C=C[C@@H](CC(=O)NCc2ccccc2F)O[C@@H]1CO` gave CSN inh inactive and HNF4A DNA FP inactive.
COc1ccc(Cl)cc1S(=O)(=O)NCc1ccncc1 was read as CSN inh inactive, IDE cell inh inactive, TPT1 inhibitor inactive, IDE act inactive and HNF4A DNA FP inactive.
For COc1ccc(N2CCN(c3cc(C(=O)NC4CCCCC4)ncn3)CC2)cc1OC the results were CSN inh inactive and HNF4A DNA FP inactive.
COc1ccc(S(=O)(=O)NNC(=O)c2sccc2-n2cccc2)cc1 was read as CSN inh inactive, IDE cell inh inactive, TPT1 inhibitor inactive, IDE act inactive and HNF4A DNA FP 31.
For O=C1COc2ccc(C(=O)COC(=O)c3ccccc3[N+](=O)[O-])cc2N1 the results were CSN inh inactive, IDE cell inh inactive, TPT1 inhibitor inactive, IDE act inactive and HNF4A DNA FP inactive.
COc1ccc2[nH]cc(CCNS(=O)(=O)c3ccc(F)cc3)c2c1 was read as CSN inh inactive, IDE cell inh inactive, TPT1 inhibitor inactive, IDE act inactive and HNF4A DNA FP inactive.
Screening O=C1c2nc3cc(-c4ccco4)[nH]n3c(=O)c2CN1C1CCCCC1 returned CSN inh 46, IDE cell inh inactive, TPT1 inhibitor inactive and HNF4A DNA FP inactive.
Screening COc1ccc(OC)c(CN2C(=O)CSCC2(C)C(=O)NC(C)C)c1 (stereo not drawn) returned CSN inh inactive and HNF4A DNA FP inactive.
COc1ccc(NC(=O)C2(C)CCN2Cc2cccc(OC)c2F)cc1OC (stereo not drawn) was read as CSN inh inactive and HNF4A DNA FP inactive.
Screening O=C(CCOc1ccccc1)NCC(c1ccco1)N1CCCCC1 (stereo not drawn) returned CSN inh inactive, IDE cell inh inactive, TPT1 inhibitor inactive, IDE act inactive and HNF4A DNA FP 51.
For COC(=O)c1cc(S(=O)(=O)NCc2ccc3c(c2)OCO3)cn1C the results were CSN inh inactive, IDE cell inh inactive, TPT1 inhibitor inactive, IDE act inactive and HNF4A DNA FP inactive.
For CCOC(=O)Nc1cc2c(cc1[N+](=O)[O-])-c1ccccc1C2=O the results were CSN inh inactive, IDE act inactive and HNF4A DNA FP 38.
Screening CN1/C(=C\C(=O)c2ccco2)C(C)(C)c2ccccc21 returned CSN inh inactive, IDE cell inh inactive, TPT1 inhibitor inactive, IDE act inactive and HNF4A DNA FP 42.
Nc1cc(N)nc(SCCOc2ccccc2)n1 was read as CSN inh inactive, IDE cell inh inactive, TPT1 inhibitor inactive, IDE act 23 and HNF4A DNA FP inactive.
Screening CCn1cc(C=C2C(=O)c3ccccc3C2=O)c2ccccc21 returned CSN inh inactive, IDE act inactive and HNF4A DNA FP 36.
Screening O=C(CSc1ncccc1C(=O)O)c1cccc(C(F)(F)F)c1 returned CSN inh inactive, IDE cell inh inactive, TPT1 inhibitor inactive, IDE act inactive and HNF4A DNA FP 56.
COc1ccccc1NS(=O)(=O)c1cccc(NC(=O)C2CC2)c1 was read as CSN inh inactive, IDE cell inh inactive, IDE act 21 and HNF4A DNA FP inactive.
For Cc1cc2nc3c(=O)[nH]c(=O)[nH]c3nc2c([N+](=O)[O-])c1N the results were CSN inh inactive, IDE act 21 and HNF4A DNA FP inactive.
`O=c1[nH][nH]c2c1C(c1ccc(Cl)c(Cl)c1)OC(CCc1ccccc1)C2` (stereo not drawn) gave CSN inh inactive and HNF4A DNA FP inactive.
`CCCCNC(=S)N1CCN(c2nc3ccccc3s2)CC1` gave CSN inh inactive, IDE cell inh 19, TPT1 inhibitor inactive, IDE act inactive and HNF4A DNA FP inactive.
For COc1ccc(Cc2c(-c3ccccc3)nc3c4ccccc4ccn23)c(C)c1 the results were CSN inh inactive and HNF4A DNA FP inactive.
For Cc1ccc(C)c(N2CCN(C(=S)Nc3ccc4nc(N5CCOCC5)cc(C)c4c3)CC2)c1 the results were CSN inh inactive, IDE cell inh inactive, TPT1 inhibitor inactive, IDE act inactive and HNF4A DNA FP inactive.
For COc1ccc(Cc2c(-c3ccc(C)cc3)nc3cc(C)c(Br)c(C)n23)c(C)c1 the results were CSN inh inactive and HNF4A DNA FP inactive.
N#Cc1c(NC(=S)NC(=O)c2ccccc2)sc2c1CCN(CCc1ccccc1)C2 was read as IDE cell inh 74 and TPT1 inhibitor 98.
Screening COC(=O)CC1N(S(=O)(=O)c2ccc(C)cc2)c2ccccc2C1(C(=O)OC)C(=O)OC (stereo not drawn) returned CSN inh inactive and HNF4A DNA FP inactive.
O=C(Nc1ccc(S(=O)(=O)Nc2ncccn2)cc1)c1nn(Cc2ccccc2)c(=O)c2ccccc12 was read as CSN inh inactive, IDE cell inh inactive, TPT1 inhibitor inactive, IDE act inactive and HNF4A DNA FP inactive.
Screening Oc1ccc(Cl)cc1-c1cc(-c2ccco2)[nH]n1 returned CSN inh 45, IDE cell inh inactive, TPT1 inhibitor inactive, IDE act inactive and HNF4A DNA FP inactive.
COc1ccc(S(=O)(=O)N2CCCCC2c2cc(C(=O)NCc3ccccc3)no2)cc1 (stereo not drawn) was read as CSN inh inactive and HNF4A DNA FP inactive.
COC(=O)c1c(NC(=O)Cc2cccs2)sc2c1CCCC2 was read as CSN inh inactive, IDE cell inh inactive, TPT1 inhibitor inactive, IDE act inactive and HNF4A DNA FP inactive.
O=C(Nc1ccc(S(=O)(=O)Nc2ncccn2)cc1)c1cnc(Cl)c(Cl)c1 was read as CSN inh inactive, IDE cell inh inactive, TPT1 inhibitor inactive, IDE act inactive and HNF4A DNA FP inactive.

Compound activity: PubChem BioAssay, several laboratories
